{"source": "paper PMC8251575", "about": "(Diabetes, Obesity & Metabolism, 2021)", "key": {"[1]": {"test": "Oral semaglutide pharmacokinetics in plasma", "format": "in vivo, human", "conditions": "median (min, max)", "outline": "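Adults with type 2 diabetes on diet/exercise and/or metformin took once-daily oral tablets in a crossover trial: 3 mg weeks 0–4, 7 mg weeks 4–8, 14 mg weeks 8–12. Plasma was sampled at weeks 4, 8 and 12 after the last dose of each strength.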"}, "[2]": {"tested_on": "subjects with type 2 diabetes", "test": "Safety: treatment-emergent adverse events and hypoglycaemic episodes", "format": "in vivo, human", "conditions": "during oral semaglutide treatment", "outline": "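This was a 12-week crossover versus placebo in adults aged 18–75 with type 2 diabetes (HbA1c 6.0%–9.0%, BMI 20–38 kg/m²), with a 5–9-week wash-out between periods. Treatment-emergent AEs and hypoglycaemic episodes were counted from first dose to end of follow-up. Hypoglycaemia was defined as plasma glucose ≤3.9 mmol/L, or >3.9 mmol/L with symptoms. The population was the safety analysis set: all subjects given at least one dose.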"}}, "data": [{"smiles": "CC[C@H](C)[C@H](NC(=O)[C@H](Cc1ccccc1)NC(=O)[C@H](CCC(=O)O)NC(=O)[C@H](CCCCNC(=O)COCCOCCNC(=O)COCCOCCNC(=O)CC[C@H](NC(=O)CCCCCCCCCCCCCCCCC(=O)O)C(=O)O)NC(=O)[C@H](C)NC(=O)[C@H](C)NC(=O)[C@H](CCC(N)=O)NC(=O)CNC(=O)[C@H](CCC(=O)O)NC(=O)[C@H](CC(C)C)NC(=O)[C@H](Cc1ccc(O)cc1)NC(=O)[C@H](CO)NC(=O)[C@H](CO)NC(=O)[C@@H](NC(=O)[C@H](CC(=O)O)NC(=O)[C@H](CO)NC(=O)[C@@H](NC(=O)[C@H](Cc1ccccc1)NC(=O)[C@@H](NC(=O)CNC(=O)[C@H](CCC(=O)O)NC(=O)C(C)(C)NC(=O)[C@@H](N)Cc1cnc[nH]1)[C@@H](C)O)[C@@H](C)O)C(C)C)C(=O)N[C@@H](C)C(=O)N[C@@H](Cc1c[nH]c2ccccc12)C(=O)N[C@@H](CC(C)C)C(=O)N[C@H](C(=O)N[C@@H](CCCNC(=N)N)C(=O)NCC(=O)N[C@@H](CCCNC(=N)N)C(=O)NCC(=O)O)C(C)C", "note": "[Oral semaglutide]", "values": [{"measurement": "Semaglutide tmax", "setting": "[1]; 3 mg once daily, week 4, n = 15", "value": 1, "unit": "h"}, {"measurement": "Semaglutide tmax", "setting": "[1]; 7 mg once daily, week 8, n = 13", "value": 1, "unit": "h"}, {"measurement": "Semaglutide tmax", "setting": "[1]; 14 mg once daily, week 12, n = 13", "value": 1, "unit": "h"}, {"measurement": "Deaths, n (subjects)", "setting": "[2]; N = 15", "value": "no deaths"}, {"measurement": "Any AE, % of subjects", "setting": "[2]; safety analysis set N = 15", "value": 93.3, "unit": "%"}]}]}
